Screens as filed in PubChem BioAssay.
Calb FLC = C. albicans growth modulation with fluconazole; AID 1979; growth inhibition, % (no concentration beside the values); C. albicans CaCi-2 (fluconazole-resistant clinical isolate) + fluconazole, Alamar Blue growth, 48 h; 0.57% of 300,000 active;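 active means growth inhibition above about 58% in most replicates, limit read from the data, passing the limit was not always enough; inconclusive means exactly half the replicates above a set limit; inactive means most replicates below a set limit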;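 further: all wells also contain fluconazole at 8 µg/ml as a sub-toxic cotreatment; 0% = median of DMSO wells and 100% = median of geldanamycin control wells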
T cruzi inh = T. cruzi replication inhibition | T. cruzi beta-gal in NIH3T3, luminescence, 90 h | inhibition, % (no concentration beside the values) | 1.4% of 300,000 active | AID 1885;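 active means mean inhibition across valid replicates above about 55%, limit read from the data; inconclusive means mean below that limit but half or more replicates reach it; inactive means mean below it, under half of replicates reach it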;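 further: signal also drops with host cell toxicity which is not excluded here; 0% = plate median of DMSO wells and 100% = zero luminescence signal; higher percent means less beta-gal luminescence so fewer parasites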
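Assay system: NIH/3T3 host cells with β-galactosidase reporter T. cruzi; input: 5,000 host fibroblasts per well; compound: single 50 nL compound addition per well in DMSO; timing: ≥90 h infection period, 3 h prior cell attachment; measured by: GalScreen β-gal luminescence, detergent lysis, 60 min; evaluation: percent inhibition of parasite-derived β-gal signal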
NALP1 inh = inhibitors of NALP1 inflammasome in yeast; S. cerevisiae NALP1/ASC/caspase-1 growth, X-gal OD620, 72 h; inhibition, % at 10 µM; 0.61% of 280,000 active; in the data active means inhibition mostly above about 24%, no sharp cut-off; inactive means mostly below about 32%
Lmaj promast = inhibitors of Leishmania major promastigote growth; Leishmania major promastigotes, resazurin fluorescence viability; inhibition, % at 10 µM; 9% of 200,000 active; in the data active means inhibition above about 50%;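 further: promastigotes grown with compound for 44 hours at 28 °C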
NALP3 yeast inh = inhibitors of NALP3 inflammasome in yeast. Yeast reconstituted NLRP3/ASC/caspase-1, beta-gal luminescence, 24 h. inhibition, % at 10 µM. 0.39% of 330,000 active. AID 2825;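 active means inhibition of 50% or more; inactive means inhibition below 50%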;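 further: plate controls were induced DMSO wells for no effect and uninduced yeast grown without galactose for full effect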
PolyA inhibitor = blocks polyadenylation in yeast reporter cells; S. cerevisiae SKY197-pL101 polyadenylation reporter, beta-gal luminescence; efflux-impaired pdr1/pdr3 knockout yeast; score 100 = 6 SD above DMSO; activity score, % at 12 µM; 0.02% of 300,000 active; AID 1875;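 active means lowest replicate activity score at least 50, where 100 means six control SD above control mean; inconclusive means lowest score under 50 but half or more replicates reach 50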;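 further: yeast exposed to compound for 9 h at 30 °C; higher score means more reporter readthrough which indicates perturbed polyadenylation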
Active calls of the source: *; ? = inconclusive; . = not tested or not shown. Only a selection was taken, and hits are over-represented in it overall.

SMILES	Calb FLC	T cruzi inh	NALP1 inh	Lmaj promast	NALP3 yeast inh	PolyA inhibitor
CCC(C)(c1nnnn1-c1c(C)cccc1C)N(N=O)c1cccc(C(F)(F)F)c1 (configuration not stated)	3	39	18	100*	10	6
C/C(CC(=O)Nc1ccc(Cl)cc1Cl)=N\NC(=O)c1ccco1	?	-4	38	-6	18	1
C/C(=N\NC(=O)C1(C)CC1(Br)Br)c1cccc(NC(=O)C(C)(C)C)c1 (configuration not stated)	-1	9	30	60*	3	?
CCOP(=O)(OCC)c1nc(-c2ccc(C)cc2)oc1NCc1ccccc1	15	13	35	79*	2	9
COc1cc(/C=N/N=C(N)N)ccc1OCc1ccc(Cl)cc1	-3	87*	0	101*	17	-10
CCOc1ccc(C(=O)c2ccncc2)cc1	0	-9	4	-6	8	20
Cc1n(-c2ccccc2)c2ccc(Cl)cc2[n+]1CCO	-23	-14	-4	-4	7	6
Cc1cccc(NC(=O)C2CCN(S(=O)(=O)c3c(C)noc3C)CC2)c1	0	18	27	.	14	9
c1ccc(-c2csc(Nc3nc(N4CCOCC4)nc(N4CCOCC4)n3)n2)cc1	1	61*	5	2	15	-4
O=C(Nc1c(Cl)cccc1Cl)c1cc(-c2ccco2)on1	-27	10	14	.	41	1
CCOc1cccc(CNc2ccc(O)cc2)c1OCc1ccc(Cl)cc1Cl	-1	15	11	100*	5	-9
CC1CCN(CCCCOc2ccccc2Br)CC1	-11	9	5	100*	18	-65
CCOc1ccccc1C(=O)NCC(=O)NCCc1ccc(S(N)(=O)=O)cc1	-1	-7	11	.	10	6
Cc1ccc(SCCCCN2CCOCC2)cc1	-51	-2	10	.	9	-7
Cc1onc(-c2c(Cl)cccc2Cl)c1C(=O)N/N=C(\N)COc1ccc(Cl)cc1	93*	41	6	97*	1	3
NC(=O)COn1c(SCC(N)=O)nc2ccccc2c1=O	5	-10	.	.	-4	20
CC(C)c1onc(C(=O)Nc2cccc(O)c2)c1[N+](=O)[O-]	6	-10	10	0	20	-2
O=C(NC1CCCCC1)C(c1cccnc1)N(C(=O)c1ccc(Cl)nc1)C1CCCCC1 (configuration not stated)	-1	1	-3	56*	9	3
CCOC(=O)/C(=C\c1ccc(Cl)cc1)c1nc2sc(C)c(C)c2c(=O)[nH]1	30	-2	44*	100*	28	-14
CCc1ccc2c(c1)C1(NN=C(c3cccc4ccccc34)S1)C(=O)N2 (configuration not stated)	-1	53	10	99*	28	1
Clc1cc(Br)ccc1OCCCn1ccnc1	-89	47	36	97*	-3	3
Cc1cccc(C)c1NC(=O)CSc1nnc(C)c(=O)[nH]1	9	-3	8	66*	4	-1
O=C(NCc1cccnc1)c1ccc(-c2ccc(Cl)cc2)o1	9	11	-3	-4	8	-3
COC(=O)c1ccc(CNC(=O)c2ccc3c(c2)OCCO3)cc1	-10	-1	22	.	8	0
Cn1nc(-c2ccc(Cl)cc2)c2cc(C(=O)NCCCN3CCCC3)sc21	4	43	1	100*	11	-8
SMILES	Calb FLC	T cruzi inh	NALP1 inh	Lmaj promast	NALP3 yeast inh	PolyA inhibitor
CCN1/C(=C/c2ccc3cc(C)cc(C)c3[n+]2CC)Sc2cc(C)ccc21	.	.	7	100*	.	.
CC(=O)N1CC(=O)N=C1SCC(=O)Nc1nc(C)c(-c2ccccc2)s1	-29	10	4	96*	1	9
COc1ccc(-n2c(=O)c(CCC(=O)N(C)Cc3ccccc3C)nc3ccccc32)cc1	0	27	-3	66*	17	12
Cc1ccc(NS(=O)(=O)c2ccc3c(c2)N(C)CCO3)cc1	-1	-25	17	.	3	-17
Cc1c(N=C2SCC(=O)N2/N=C\c2ccc(Br)cc2)c(=O)n(-c2ccccc2)n1C	2	1	14	76*	19	8
Nc1ccc(-c2nc3ccccc3[nH]2)cc1	4	1	.	-2	-1	-6
Cc1cc(S(=O)(=O)N(Cc2ccccc2F)C2CC2)ccc1-n1cnnn1	-3	18	10	100*	-4	-6
CC1CC(C)(C)NC(=S)N1CC(=O)NCc1ccc(F)cc1 (configuration not stated)	43	-16	-11	4	-2	3
COc1cccc(C(=O)Nc2nc(-c3ccc(S(=O)(=O)N4CCOCC4)cc3)cs2)c1	-4	20	22	92*	10	-4
Cc1c(C(=O)Nc2ccc(Cl)cc2)c2ccccn2c1CCc1ccncc1	?	63*	27	15	-10	1
Cc1ccc(Cl)c(OCC(=O)Nc2ccc3c(c2)OCCO3)c1	-20	11	28	-2	21	-13
COCCNC(=S)NC1CC2CCC(C1)N2Cc1ccccc1 (configuration not stated)	-5	-8	6	15	15	19
O=C(CNc1ccc2ccccc2c1)N/N=C/c1cc2ccccc2nc1Cl	10	19	17	7	.	-11
Cc1ccc(NC(=O)CCN2CCC(C(N)=O)CC2)cc1	4	-5	16	.	17	18
COc1ccc(C2c3[nH]c4ccccc4c3CCN2Cc2cccn2-c2ncccn2)cc1C (configuration not stated)	35	79*	27	71*	28	-2
COc1ccc(CCNC(=O)C(C(=O)c2ccccc2)n2ccccc2=O)cc1OC (configuration not stated)	-7	0	14	-7	11	21
COc1cc(N)c(Cl)cc1Cl	3	0	-12	1	9	-1
CC(=O)Nc1cccc(C(=O)/C=C/c2ccc(Br)cc2)c1	-12	0	29	100*	26	6
c1ccc(C2Nc3ccccc3-c3nc4ccccc4n32)cc1 (configuration not stated)	6	6	0	69*	-25	-15
COc1cc(NC(=O)C2CCCN2S(=O)(=O)c2ccc3c(c2)CC(C)N3C(C)=O)cc(OC)c1 (configuration not stated)	-9	4	-5	.	9	-19
